In ChEMBL document CHEMBL3227968, “Synthesis and antitumor activity of water-soluble (2-chloroethyl)nitrosoureas” (1979):
Active and inactive are the calls of the source. The rule behind the calls is not given here.

Tests used:
L1210 [1] = experiment: Antitumor activity against mouse L1210 cells allografted in mouse assessed as tumor inhibition at 2 mg/kg, ip single dose relative to control; type: functional; conditions: route intraperitoneal
How it was run: (§1)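 L1210 leukemia, 10⁶ cells per mouse inoculated ip. Single ip dose given on day 1. Median survival time expressed as %T/C = (MST treated/MST control) × 100, with T/C > 125 counted as significant. Mice surviving at 30 days were recorded, six mice per treatment dose.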

L1210 [2] = experiment: Antitumor activity against mouse L1210 cells allografted in mouse assessed as mouse survival after 30 days at 128 mg/kg, ip single dose relative to control; type: functional, organism-based; set-up: dose 128 mg/kg
How it was run: (§2)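 L1210 leukemia, 10⁶ cells implanted ip per mouse. One ip dose given on day 1. Six mice per dose level. Survivors counted at day 30. Median survival time also recorded as %T/C = (MST treated/MST control) × 100, with T/C > 125 taken as significant.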

L1210 [3] = experiment: Antitumor activity against mouse L1210 cells allografted in mouse assessed as mouse survival after 30 days at 32 mg/kg, ip single dose relative to control; type: functional, organism-based; set-up: dose 32 mg/kg; how it was run: as §2
L1210 [4] = experiment: Antitumor activity against mouse L1210 cells allografted in mouse assessed as mouse survival after 30 days at 8 mg/kg, ip single dose relative to control; type: functional, organism-based; set-up: dose 8 mg/kg; how it was run: as §2
L1210 [5] = experiment: Antitumor activity against mouse L1210 cells allografted in mouse assessed as tumor inhibition at 1 mg/kg, ip single dose relative to control; type: functional; conditions: route intraperitoneal; how it was run: as §1
L1210 [6] = experiment: Antitumor activity against mouse L1210 cells allografted in mouse assessed as mouse survival after 30 days at 2 mg/kg, ip single dose relative to control; type: functional, organism-based; set-up: dose 2 mg/kg; how it was run: as §2
L1210 [7] = experiment: Antitumor activity against mouse L1210 cells allografted in mouse assessed as tumor inhibition at 4 mg/kg, ip single dose relative to control; type: functional; conditions: route intraperitoneal; how it was run: as §1
L1210 [8] = experiment: Antitumor activity against mouse L1210 cells allografted in mouse assessed as mouse survival after 30 days at 1 mg/kg, ip single dose relative to control; type: functional, organism-based; set-up: dose 1 mg/kg; how it was run: as §2
L1210 [9] = experiment: Antitumor activity against mouse L1210 cells allografted in mouse assessed as tumor inhibition at 16 mg/kg, ip single dose relative to control; type: functional; conditions: route intraperitoneal; how it was run: as §1
L1210 [10] = experiment: Antitumor activity against mouse L1210 cells allografted in mouse assessed as mouse survival after 30 days at 16 mg/kg, ip single dose relative to control; type: functional, organism-based; set-up: dose 16 mg/kg; how it was run: as §2
L1210 [11] = experiment: Antitumor activity against mouse L1210 cells allografted in mouse assessed as median survival time at 32 mg/kg, ip single dose relative to control; type: functional; conditions: route intraperitoneal; how it was run: as §1
L1210 [12] = experiment: Antitumor activity against mouse L1210 cells allografted in mouse assessed as tumor inhibition at 128 mg/kg, ip single dose relative to control; type: functional; conditions: route intraperitoneal; how it was run: as §1
L1210 [13] = experiment: Antitumor activity against mouse L1210 cells allografted in mouse assessed as tumor inhibition at 8 mg/kg, ip single dose relative to control; type: functional; conditions: route intraperitoneal; how it was run: as §1
L1210 [14] = experiment: Antitumor activity against mouse L1210 cells allografted in mouse assessed as mouse survival after 30 days at 4 mg/kg, ip single dose relative to control; type: functional, organism-based; set-up: dose 4 mg/kg; how it was run: as §2
L1210 [15] = experiment: Antitumor activity against mouse L1210 cells allografted in mouse assessed as tumor inhibition at 64 mg/kg, ip single dose relative to control; type: functional; conditions: route intraperitoneal; how it was run: as §1
L1210 [16] = experiment: Antitumor activity against mouse L1210 cells allografted in mouse assessed as mouse survival after 30 days at 0.5 mg/kg, ip qd for 8 days relative to control; type: functional, organism-based; set-up: dose 0.5 mg/kg
How it was run: as §2, with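 “Dosing” for “One”, “once daily for 8 days starting” for “dose given on”, “1, with solutions prepared fresh daily.” for “1.”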

L1210 [17] = experiment: Antitumor activity against mouse L1210 cells allografted in mouse assessed as mouse survival after 30 days at 32 mg/kg, ip qd for 8 days relative to control; type: functional, organism-based; set-up: dose 32 mg/kg
How it was run: as §2, with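 “Dosing” for “One”, “once daily for 8 days starting” for “dose given on”, “1, with solutions prepared fresh daily.” for “1.”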

L1210 [18] = experiment: Antitumor activity against mouse L1210 cells allografted in mouse assessed as mouse survival after 30 days at 1 mg/kg, ip qd for 8 days relative to control; type: functional, organism-based; set-up: dose 1 mg/kg
How it was run: as §2, with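 “Dosing” for “One”, “once daily for 8 days starting” for “dose given on”, “1, with solutions prepared fresh daily.” for “1.”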

L1210 [19] = experiment: Antitumor activity against mouse L1210 cells allografted in mouse assessed as tumor inhibition at 0.5 mg/kg, ip qd for 8 days relative to control; type: functional; conditions: route intraperitoneal
How it was run: (§3)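 L1210 leukemia, 10⁶ cells per mouse implanted ip. Dosing ip once daily for 8 days from day 1, with solutions prepared fresh daily. Read-out: median survival time as %T/C = (MST treated/MST control) × 100, with T/C > 125 taken as significant inhibition. Survivors counted at 30 days, six mice per dose.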

L1210 [20] = experiment: Antitumor activity against mouse L1210 cells allografted in mouse assessed as median survival time at 32 mg/kg, ip qd for 8 days relative to control; type: functional; conditions: route intraperitoneal; how it was run: as §3
L1210 [21] = experiment: Antitumor activity against mouse L1210 cells allografted in mouse assessed as tumor inhibition at 1 mg/kg, ip qd for 8 days relative to control; type: functional; conditions: route intraperitoneal; how it was run: as §3
L1210 [22] = experiment: Antitumor activity against mouse L1210 cells allografted in mouse assessed as tumor inhibition at 0.25 mg/kg, ip qd for 8 days relative to control; type: functional; conditions: route intraperitoneal; how it was run: as §3
L1210 [23] = experiment: Antitumor activity against mouse L1210 cells allografted in mouse assessed as tumor inhibition at 16 mg/kg, ip qd for 8 days relative to control; type: functional; conditions: route intraperitoneal; how it was run: as §3
L1210 [24] = experiment: Antitumor activity against mouse L1210 cells allografted in mouse assessed as tumor inhibition at 2 mg/kg, ip qd for 8 days relative to control; type: functional; conditions: route intraperitoneal; how it was run: as §3
L1210 [25] = experiment: Antitumor activity against mouse L1210 cells allografted in mouse assessed as tumor inhibition at 4 mg/kg, ip qd for 8 days relative to control; type: functional; conditions: route intraperitoneal; how it was run: as §3
L1210 [26] = experiment: Antitumor activity against mouse L1210 cells allografted in mouse assessed as tumor inhibition at 8 mg/kg, ip qd for 8 days relative to control; type: functional; conditions: route intraperitoneal; how it was run: as §3
L1210 [27] = experiment: Antitumor activity against mouse L1210 cells allografted in mouse assessed as mouse survival after 30 days at 2 mg/kg, ip qd for 8 days relative to control; type: functional, organism-based; set-up: dose 2 mg/kg
How it was run: as §2, with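 “Dosing” for “One”, “once daily for 8 days starting” for “dose given on”, “1, with solutions prepared fresh daily.” for “1.”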

L1210 [28] = experiment: Antitumor activity against mouse L1210 cells allografted in mouse assessed as mouse survival after 30 days at 0.25 mg/kg, ip qd for 8 days relative to control; type: functional, organism-based; set-up: dose 0.25 mg/kg
How it was run: as §2, with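 “Dosing” for “One”, “once daily for 8 days starting” for “dose given on”, “1, with solutions prepared fresh daily.” for “1.”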

L1210 [29] = experiment: Antitumor activity against mouse L1210 cells allografted in mouse assessed as mouse survival after 30 days at 8 mg/kg, ip qd for 8 days relative to control; type: functional, organism-based; set-up: dose 8 mg/kg
How it was run: as §2, with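 “Dosing” for “One”, “once daily for 8 days starting” for “dose given on”, “1, with solutions prepared fresh daily.” for “1.”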

L1210 [30] = experiment: Antitumor activity against mouse L1210 cells allografted in mouse assessed as mouse survival after 30 days at 4 mg/kg, ip qd for 8 days relative to control; type: functional, organism-based; set-up: dose 4 mg/kg
How it was run: as §2, with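 “Dosing” for “One”, “once daily for 8 days starting” for “dose given on”, “1, with solutions prepared fresh daily.” for “1.”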

L1210 [31] = experiment: Antitumor activity against mouse L1210 cells allografted in mouse assessed as mouse survival after 30 days at 16 mg/kg, ip qd for 8 days relative to control; type: functional, organism-based; set-up: dose 16 mg/kg
How it was run: as §2, with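 “Dosing” for “One”, “once daily for 8 days starting” for “dose given on”, “1, with solutions prepared fresh daily.” for “1.”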

| SMILES | T/C (L1210 [1]) [%] | Survival (L1210 [4]) | Survival (L1210 [6]) | T/C (L1210 [7]) [%] | T/C (L1210 [9]) [%] | T/C (L1210 [11]) [%] | T/C (L1210 [13]) [%] | Survival (L1210 [14]) | Survival (L1210 [16]) | Survival (L1210 [18]) | T/C (L1210 [19]) [%] | T/C (L1210 [20]) [%] | T/C (L1210 [21]) [%] | T/C (L1210 [22]) [%] | T/C (L1210 [23]) [%] | T/C (L1210 [24]) [%] | T/C (L1210 [25]) [%] | T/C (L1210 [26]) [%] | Survival (L1210 [27]) | Survival (L1210 [28]) | further results |
| --- | --- | --- | --- | --- | --- | --- | --- | --- | --- | --- | --- | --- | --- | --- | --- | --- | --- | --- | --- | --- | --- |
| O=NN(CCCl)C(=O)N[C@@H]1[C@H](O)[C@H](NC(=O)N(CCCl)N=O)[C@@H](O)[C@H](O)[C@H]1O | 121 | inactive | inactive | 114 | 179 | 214 | 171 | inactive |  |  |  |  |  |  |  |  |  |  |  |  | Survival (L1210 [2]): inactive; Survival (L1210 [3]): inactive; T/C (L1210 [5]): 100%; Survival (L1210 [8]): inactive; Survival (L1210 [10]): inactive; T/C (L1210 [12]): 86%; T/C (L1210 [15]): 250% |
| O=NN(CCCl)C(=O)N[C@H]1[C@@H](O)[C@@H](O)[C@H](NC(=O)N(CCCl)N=O)[C@@H](O)[C@@H]1O | 150 | inactive | inactive | 171 | >471 | 136 | 214 | inactive |  |  |  |  |  |  |  |  |  |  |  |  | Survival (L1210 [3]): inactive |
| O=NN(CCCl)C(=O)N[C@H]1[C@H](O)[C@H](O)[C@@H](O)[C@@H]1O |  |  |  |  |  |  |  |  | inactive | inactive | 114 | 171 | 157 | 144 | >471 | 221 | 207 | 243 | inactive | inactive | Survival (L1210 [17]): inactive; Survival (L1210 [29]): inactive |
| O=NN(CCCl)C(=O)NCCCl [CARMUSTINE] | 114 | inactive | inactive | 143 | 271 | >471 | 193 | inactive | inactive | inactive | 100 | 193 | 100 | 100 | >471 | 114 | 193 | 293 | inactive | inactive | Survival (L1210 [30]): inactive; Survival (L1210 [31]): Active; Survival (L1210 [29]): inactive |
| O=NN(CCCl)C(=O)N[C@H]1[C@@H](O)[C@@H](O)[C@H](NC(=O)N(CCCl)N=O)[C@H](O)[C@@H]1O | 129 | inactive | inactive | 136 | >243 | >471 | 171 | inactive |  |  |  |  |  |  |  |  |  |  |  |  | Survival (L1210 [2]): inactive; T/C (L1210 [5]): 114%; Survival (L1210 [8]): inactive; Survival (L1210 [10]): inactive; T/C (L1210 [12]): 293%; T/C (L1210 [15]): 286% |
| O=NN(CCCl)C(=O)N[C@H]1[C@H](O)[C@H](O)[C@H](O)[C@@H]1O |  |  |  |  |  |  |  |  | inactive | inactive | 114 | 186 | 114 | 107 | >471 | 143 | 250 | >471 | inactive | inactive | Survival (L1210 [17]): inactive; Survival (L1210 [31]): Active |
| O=NN(CCCl)C(=O)N[C@H]1[C@H](O)[C@@H](O)[C@@H](O)[C@@H]1O |  |  |  |  |  |  |  |  | inactive | inactive | 107 | 143 | 114 | 100 | 171 | 171 | 229 | 336 | inactive | inactive | Survival (L1210 [17]): inactive; Survival (L1210 [30]): inactive; Survival (L1210 [31]): inactive |
